Results: ChEMBL document CHEMBL1144703, “Identification of novel ligands for the RNA pseudoknot that regulate -1 ribosomal frameshifting” (Bioorg Med Chem, 2008)
Activity calls are given as the source filed them. No cut-off for these calls is given here.

How the values were obtained:
[1] = Activity at synthetic biotin-RNA pseudoknot assessed as increase in -1 ribosomal frameshifting efficiency at 250 uM by dual luciferase assay
How it was run: (§1)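 Biotin-pseudoknot template ligated into dual luciferase vector (XhoI/SpeI). Coupled transcription/translation in rabbit reticulocyte lysate with compounds at 250 μM in DMSO; DMSO control. Frameshift efficiency from SDS–PAGE band quantification (100 vs 40 kDa, PhosphorImager) or dual luciferase firefly/Renilla ratio, 10 s reads; fold change = efficiency with compound / without; triplicate runs.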

HEK293 = experiment: Activity at synthetic biotin-RNA pseudoknot assessed as increase in -1 ribosomal frameshifting efficiency in human HEK293 cells at 250 uM by transcription/translation-coupled assay; type: cell-based
How it was run: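 HEK 293 in DMEM, 10% FBS, 1% pen-strep, seeded to 40% confluence, transfected with biotin-pseudoknot dual luciferase construct (50 ng DNA, JetPEI) for 18 h, then compound in DMSO added for a further 18 h. Passive lysis 30 min at room temperature, protein normalised by Bradford (50 μg), firefly/Renilla luciferase ratio read.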

[2] = Activity at synthetic biotin-RNA pseudoknot assessed as increase in -1 ribosomal frameshifting efficiency by rabbit reticulocyte based transcription/translation-coupled assay
How it was run: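 Concentration series 25 nM to 250 μM in rabbit reticulocyte TNT-coupled assay with biotin-pseudoknot template; biotin at 250 μM as comparator. Frameshifting % from SDS–PAGE autoradiogram, frameshift (100 kDa) vs non-frameshift (40 kDa) protein.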

[3] = test system: Pea enation mosaic virus-1; experiment: Activity at PEMV RNA pseudoknot assessed as increase in -1 ribosomal frameshifting efficiency at 250 uM by SDS-PAGE based transcription/translation-coupled assay
How it was run: (§2)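 Template carries PEMV pseudoknot in place of biotin-pseudoknot in dual luciferase vector. In vitro TNT-coupled transcription/translation in rabbit reticulocyte lysate, compounds in DMSO (DMSO control). Read-out by SDS–PAGE autoradiography, frameshift (100 kDa) vs non-frameshift (40 kDa) products quantified by PhosphorImager, or by dual luciferase (firefly then Renilla, 10 s each, ratio); luciferase values mean of triplicates.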

[4] = test system: Pea enation mosaic virus-1; experiment: Activity at PEMV RNA pseudoknot assessed as increase in -1 ribosomal frameshifting efficiency at 250 uM by dual luciferase based transcription/translation-coupled assay; how it was run: as §2
[5] = Activity at synthetic biotin-RNA pseudoknot assessed as increase in -1 ribosomal frameshifting efficiency at 250 uM by rabbit reticulocyte based transcription/translation-coupled assay; how it was run: as §1

Structure (SMILES) | Activity [1] | other results
CCOC(=O)N1CCN(C(=O)Nc2ccccc2SC)CC1 | Active | 
CCOC(=O)c1cccc(NC(=O)N2CCCN2C(=O)c2cccnc2SCCCC#N)c1 | Active | 
COC(=O)c1cc(NC(=O)NCCSCc2ccccc2)cc(C(=O)OC)c1 | Active | 
COC(=O)C(CCCCNC(=O)Nc1cc(F)ccc1F)NS(=O)(=O)c1ccc(C)cc1 (stereo unspecified) | 18.1% | Activity (HEK293): 8.05%; Activity [2]: Dose-dependent effect; Activity [3]: 7.6%; Activity [4]: inactive; Activity [5]: 13.7%
CCOC(=O)C(CSCc1ccccc1)NC(=O)Nc1ccc(SC)cc1 (stereo unspecified) | Active | 
CSc1ccccc1NC(=O)NCC(=O)OCc1ccccc1 | Active | 
